According to ChEMBL document CHEMBL1123488, “Agents for the treatment of brain edema. 2. [(2,3,9,9a-Tetrahydro-3-oxo-9a-substituted-1H-fluoren-7-yl)oxy]+ ++alkanoi c acids and some of their analogues” (J Med Chem, 1986):
Values joined by “and” are separate entries in the source; they are usually repeats but may differ in a detail not shown here. Equal entries are not always repeated.

Tests used:
Felis catus [1] = organism: Felis catus; assay: Compound was tested for inhibition of sodium ion uptake in cat cerebrocortical slices at concentration of (10e-9 )M; format: functional
Cavia porcellus [2] = organism: Cavia porcellus; assay: Compound was tested for inhibition of HCO3- dependent swelling of guinea pig cerebrocortical slices at concentration of (10e-11) M; format: functional
Procedure, shortened: (§1)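 Cerebrocortical slices were weighed and incubated in Warburg flasks at 22 °C in medium of KCl 27, NaCl 100, glucose 10 and KH2PO4 1.2 mmol/L (27 mM K+ HEPES). HCO3- (5 mM) was added from the side arm for the final 40 min, and the compound was present throughout the 60 min. Swelling = (final − initial wet weight)/initial wet weight × 100. Two-tailed t-test versus 27 K + HCO3-.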

Felis catus [3] = assay: In vivo activity in the acceleration-deceleration head injury assay at dose of 1 mg/kg; 14/25
Felis catus [4] = assay: In vivo activity in the acceleration-deceleration head injury assay at dose of 5 mg/kg; 7/22
Cavia porcellus [5] = organism: Cavia porcellus; assay: Compound was tested for inhibition of sodium ion uptake in guinea pig cerebrocortical slices at concentration of (10e-8) M; format: functional
Felis catus [6] = organism: Felis catus; assay: Compound was tested for inhibition of chloride ion uptake in cat cerebrocortical slices at concentration of (10e-10) M; format: functional
Procedure, shortened: (§2)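 Slices were incubated 60 min at 22 °C in 27 mM K+ medium with 5 mM HCO3- added for the last 40 min, with the compound present throughout. Slices were then filtered off, reweighed and homogenized (10% w/v) in 1 N perchloric acid. The supernatant was assayed for electrolytes, expressed as µmol/g initial wet weight. Two-tailed t-test versus 27 K + HCO3-.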

Felis catus [7] = organism: Felis catus; assay: Compound was tested for inhibition of HCO3- dependent swelling of cat cerebrocortical slices at concentration of (10e-10) M; format: functional; procedure, shortened: as §1
Rattus norvegicus [8] = organism: Rattus norvegicus; assay: Compound was tested for inhibition of chloride ion uptake in rat cerebrocortical slices at concentration of (10e-4) M; format: functional; procedure, shortened: as §2
Cavia porcellus [9] = organism: Cavia porcellus; assay: Compound was tested for inhibition of potassium ion uptake in guinea pig cerebrocortical slices at concentration of (10e-12) M; format: functional; procedure, shortened: as §2
Cavia porcellus [10] = organism: Cavia porcellus; assay: Compound was tested for inhibition of sodium ion uptake in guinea pig cerebrocortical slices at concentration of (10e-12) M; format: functional
Cavia porcellus [11] = organism: Cavia porcellus; assay: Compound was tested for inhibition of chloride ion uptake in guinea pig cerebrocortical slices at concentration of (10e-11) M; format: functional; procedure, shortened: as §2
Felis catus [12] = organism: Felis catus; assay: Compound was tested for inhibition of sodium ion uptake in cat cerebrocortical slices at concentration of (10e-11) M; format: functional
Felis catus [13] = organism: Felis catus; assay: Compound was tested for inhibition of chloride ion uptake in cat cerebrocortical slices at concentration of (10e-11) M; format: functional; procedure, shortened: as §2
Felis catus [14] = organism: Felis catus; assay: Compound was tested for inhibition of HCO3- dependent swelling of cat cerebrocortical slices at concentration of (10e-8) M; format: functional; procedure, shortened: as §1
Felis catus [15] = organism: Felis catus; assay: Compound was tested for inhibition of K+ ion uptake in cat cerebrocortical slices at concentration of (10e-8) M; format: functional; procedure, shortened: as §2
Rattus norvegicus [16] = organism: Rattus norvegicus; assay: Compound was tested for inhibition of HCO3- dependent swelling of rat cerebrocortical slices at concentration of (10e-4) M; format: functional; procedure, shortened: as §1
Felis catus [17] = organism: Felis catus; assay: Compound was tested for inhibition of sodium ion uptake in cat cerebrocortical slices at concentration of (10e-7) M; format: functional
Felis catus [18] = organism: Felis catus; assay: Compound was tested for inhibition of sodium ion uptake in cat cerebrocortical slices at concentration of (10e-13) M; format: functional
Cavia porcellus [19] = organism: Cavia porcellus; assay: Compound was tested for inhibition of HCO3- dependent swelling of guinea pig cerebrocortical slices at concentration of (10e-12) M; format: functional; procedure, shortened: as §1
Cavia porcellus [20] = organism: Cavia porcellus; assay: Compound was tested for inhibition of potassium ion uptake in guinea pig cerebrocortical slices at concentration of (10e-7) M; format: functional; procedure, shortened: as §2
Rattus norvegicus [21] = organism: Rattus norvegicus; assay: Compound was tested for inhibition of sodium ion uptake in rat cerebrocortical slices at concentration of (10e-8) M; format: functional
Rattus norvegicus [22] = organism: Rattus norvegicus; assay: Compound was tested for inhibition of chloride ion uptake in rat cerebrocortical slices at concentration of (10e-8) M; format: functional; procedure, shortened: as §2
Cavia porcellus [23] = organism: Cavia porcellus; assay: Compound was tested for inhibition of sodium ion uptake in guinea pig cerebrocortical slices at concentration of (10e-6) M; format: functional
Felis catus [24] = assay: In vivo activity in the acceleration-deceleration head injury assay at dose of 2.5 mg/kg; 8-19
Rattus norvegicus [25] = organism: Rattus norvegicus; assay: Compound was tested for inhibition of chloride ion uptake in rat cerebrocortical slices at concentration of (10e-6) M; format: functional; procedure, shortened: as §2
Felis catus [26] = organism: Felis catus; assay: Compound was tested for inhibition of K+ ion uptake in cat cerebrocortical slices at concentration of (10e-13) M; format: functional; procedure, shortened: as §2
Rattus norvegicus [27] = organism: Rattus norvegicus; assay: Compound was tested for inhibition of potassium ion uptake in rat cerebrocortical slices at concentration of (10e-8) M; format: functional
Cavia porcellus [28] = organism: Cavia porcellus; assay: Compound was tested for inhibition of potassium ion uptake in guinea pig cerebrocortical slices at concentration of (10e-6) M; format: functional; procedure, shortened: as §2
Rattus norvegicus [29] = organism: Rattus norvegicus; assay: Compound was tested for inhibition of HCO3- dependent swelling of rat cerebrocortical slices at concentration of (10e-3) M; format: functional; procedure, shortened: as §1
Felis catus [30] = assay: In vivo activity in the acceleration-deceleration head injury assay at dose of 5 mg/kg; 1/19
Felis catus [31] = organism: Felis catus; assay: Compound was tested for inhibition of HCO3- dependent swelling of cat cerebrocortical slices at concentration of (10e-12) M; format: functional; procedure, shortened: as §1
Rattus norvegicus [32] = assay: In vivo activity in the acceleration-deceleration head injury assay at dose of 10 mg/kg; format: functional
Procedure, shortened: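 Cat acceleration-deceleration head injury model. Drug given intravenously 20 min after the acceleration-deceleration event, before the hypoxemia period. Animals were matched in pairs by sex and run together; one was randomly assigned to drug, the other served as control. Deaths were counted over 24 h after trauma, excluding animals dying during the procedure or hypoxemia. Mortality was compared by χ² analysis.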

Felis catus [33] = organism: Felis catus; assay: Compound was tested for inhibition of K+ ion uptake in cat cerebrocortical slices at concentration of (10e-7) M; format: functional; procedure, shortened: as §2
Felis catus [34] = assay: In vivo activity in the acceleration-deceleration head injury assay at dose of 2.5 mg/kg; 5/21
Rattus norvegicus [35] = organism: Rattus norvegicus; assay: Compound was tested for inhibition of sodium ion uptake in rat cerebrocortical slices at concentration of (10e-3) M; format: functional
Felis catus [36] = organism: Felis catus; assay: Compound was tested for inhibition of K+ ion uptake in cat cerebrocortical slices at concentration of (10e-10) M; format: functional; procedure, shortened: as §2
Cavia porcellus [37] = organism: Cavia porcellus; assay: Compound was tested for inhibition of HCO3- dependent swelling of guinea pig cerebrocortical slices at concentration of (10e-10) M; format: functional; procedure, shortened: as §1
Cavia porcellus [38] = organism: Cavia porcellus; assay: Compound was tested for inhibition of sodium ion uptake in guinea pig cerebrocortical slices at concentration of (10e-11) M; format: functional
Felis catus [39] = assay: In vivo activity in the acceleration-deceleration head injury assay at dose of 1 mg/kg; 12/25

SMILES: CCCC12CCC(=O)C=C1c1c(cc(OCC(=O)O)c(Cl)c1Cl)C2 (single isomer, unassigned; (+))
- Activity (Felis catus [1]): 85.6
- Swelling (Cavia porcellus [2]): 27.6%
- Deaths (Felis catus [3]): 14
- Deaths (Felis catus [4]): 7
- Activity (Cavia porcellus [5]): 108.6
- Activity (Felis catus [6]): 91.9
- Swelling (Felis catus [7]): 19.5%
- Activity (Rattus norvegicus [8]): 92.3
- Activity (Cavia porcellus [9]): 87.7
- Activity (Cavia porcellus [10]): 104.7
- Activity (Cavia porcellus [11]): 94.8
- Activity (Felis catus [12]): 86.4
- Activity (Felis catus [13]): 87.9
- Swelling (Felis catus [14]): 18.6%
- Activity (Felis catus [15]): 83.8
- Swelling (Rattus norvegicus [16]): 22.8%
- Activity (Felis catus [17]): 86
- Activity (Felis catus [18]): 107.3
- Swelling (Cavia porcellus [19]): 30.9%
- Activity (Cavia porcellus [20]): 88.1
- Activity (Rattus norvegicus [21]): 118.9
- Activity (Rattus norvegicus [22]): 101.4
- Activity (Cavia porcellus [23]): 115
- Deaths (Felis catus [24]): 8
- Activity (Rattus norvegicus [25]): 101.5
- Activity (Felis catus [26]): 87.6
- Activity (Rattus norvegicus [27]): 75.4
- Activity (Cavia porcellus [28]): 95
- Swelling (Rattus norvegicus [29]): 19.1%
- Deaths (Felis catus [30]): 1
- Swelling (Felis catus [31]): 21.3%
- Mortality (Rattus norvegicus [32]): 37.5% and 79%
- Activity (Felis catus [33]): 83.9
- Deaths (Felis catus [34]): 5
- Activity (Rattus norvegicus [35]): 132.4
- Activity (Felis catus [36]): 86.9
- Swelling (Cavia porcellus [37]): 26.8%
- Activity (Cavia porcellus [38]): 103.4
- Deaths (Felis catus [39]): 12
